# Most compounds without a hit are left out; they make up all but 1% or so of the library.
# CAL PDZ FP-1: human CAL PDZ-peptide interaction inhibition; inhibition, % at 20 µM; purified CAL PDZ, TMR-peptide fluorescence polarization, 1 h; AID 504414; hit rate 0.02% among 330,000; Q9HD26;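 active = highest replicate inhibition of at least 40%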
#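 Assay system – tagged CAL PDZ protein CerCALP, purified · Timing – 1 h at RT · Compound – single point, 20 µM · Measured by – fluorescence polarization from S- and P-plane intensities, G-factor corrected · Evaluation – inhibition from polarization loss · Probe or stimulus – TMR reporter peptide T*-PRC34 · Buffer or medium – pH 7.4 phosphate-saline buffer, reducing agent, detergent, IgG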
# RAD52 anneal inh: inhibitors of human RAD52 DNA annealing. recombinant RAD52 DNA annealing, FRET fluorescence. P43351. inhibition, % at 18.7 µM. hit rate 0.46% among 360,000. AID 651710;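 active = every replicate showing at least 50% inhibition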
# PDI turbidity: inhibitors of human protein disulfide isomerase; hit rate 0.052% among 350,000; inhibition, % at 10 µM; PDI insulin aggregation turbidity, A650, 90 min;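 active = mean inhibition across replicates of 30% or more, whatever share of single replicates reach that level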
# CAL PDZ FP-2: inhibitors of human CAL PDZ peptide binding; Q9HD26; purified CAL PDZ, TMR-peptide fluorescence polarization, 1 h; inhibition, % at 24.9 µM; hit rate 0.92% among 300,000; AID 602252;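 active = mean inhibition of at least 30% with at least half of replicates also reaching 30%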
# ERp5 inh: ERp5 (human) disulfide isomerase inhibition. Q15084. ERp5 insulin aggregation, absorbance 650 nm, 90 min. inhibition, % at 9.99 µM. hit rate 0.05% among 350,000. AID 651711;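 active = mean replicate inhibition above about 25%, with every replicate also reaching it, limit read from the data, passing the limit was not always enough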
# Target sequence (Q15084 whole entry, looked up): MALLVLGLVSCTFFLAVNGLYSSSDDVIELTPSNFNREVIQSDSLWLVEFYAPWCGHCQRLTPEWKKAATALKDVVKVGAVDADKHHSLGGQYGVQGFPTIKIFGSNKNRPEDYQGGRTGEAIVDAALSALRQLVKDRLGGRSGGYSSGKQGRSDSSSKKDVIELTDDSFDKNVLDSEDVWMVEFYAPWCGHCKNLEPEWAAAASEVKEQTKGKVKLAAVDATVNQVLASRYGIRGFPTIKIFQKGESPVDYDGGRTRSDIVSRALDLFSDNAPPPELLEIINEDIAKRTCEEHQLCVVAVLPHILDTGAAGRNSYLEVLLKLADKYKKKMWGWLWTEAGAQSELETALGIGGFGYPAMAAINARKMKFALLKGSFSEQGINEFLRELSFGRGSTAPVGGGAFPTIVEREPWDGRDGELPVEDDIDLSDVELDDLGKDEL
# RAD54 branch: inhibitors of human RAD54 branch migration. RAD54 Holliday junction branch migration, FAM/BHQ fluorescence. Q92698. hit rate 0.14% among 360,000. inhibition, % at 10.4 µM;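 active = mean normalized replicate activity at least 40 and at least half of replicates scoring 40 or more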;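 note: inhibitors cause a drop in the FAM fluorescence signal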
# Numbers stand for hits; – = inactive; · = no result shown.
SMILES,CAL PDZ FP-1,RAD52 anneal inh,PDI turbidity,CAL PDZ FP-2,ERp5 inh,RAD54 branch
CCCCNC(=O)NNC(=O)C1CC1(c1ccccc1)c1ccccc1 (centres undefined),–,–,–,–,–,–
C[C@@H]1CCCCO[C@H](CN(C)C(=O)Nc2ccc(C(F)(F)F)cc2)[C@H](C)CN([C@H](C)CO)C(=O)c2cc(NS(=O)(=O)c3cn(C)cn3)ccc2O1,·,–,·,·,–,–
O=C(N/N=C/c1cccnc1)c1[nH]ncc1Br,–,–,–,49,–,–
COc1ccc(C(=O)Nc2ccc(S(=O)(=O)Nc3nccc(C)n3)cc2)cc1OC,–,·,–,50,·,–
Cc1ccc(S(=O)(=O)N(C)C[C@@H]2OCc3ccccc3-c3ccccc3C(=O)N([C@H](C)CO)C[C@H]2C)cc1,·,–,·,·,–,–
O=C(c1ccc(F)cc1)N1CC(=O)N2[C@H](CO)[C@@H](c3ccc(-c4ccccc4)cc3)[C@H]2C1,·,–,·,·,–,·
C[C@H](CO)N1C[C@H](C)[C@@H](CN(C)Cc2ccc3c(c2)OCO3)OCCCC[C@H](C)Oc2ccc(NC(=O)CCCN(C)C)cc2C1=O,·,–,·,·,–,–
COc1cc2sc3cc(NCCCN4CCOCC4)ccc3c(=O)c2cc1OC,–,81,–,–,–,–
CO[C@H]1CN(C)C(=O)c2ccc(NC(=O)Nc3ccccc3F)cc2OC[C@@H](C)NC[C@H]1C,·,–,·,·,–,–
CCOc1ccc(N2C(=O)CSC2=S)cc1,–,–,–,·,–,–
Cc1ccc(S(=O)(=O)N(CC(O)CN2CCOCC2)c2cccc([N+](=O)[O-])c2)cc1 (centres undefined),–,–,–,–,27,–
Cc1ccnc2nc(C(=O)OCCOc3ccc(F)cc3)nn12,40,–,–,–,–,–
COc1ccc(CCNC(=O)[C@@]2(Cc3ccccc3I)c3ccccc3C(=O)N(Cc3ccccc3OC)[C@H]2c2ccc(CO)cc2)cc1,·,–,·,·,–,–
O=C(N/N=C1\CCCc2ccccc21)c1ccccc1Cl,–,–,–,·,28,·
CCCNC(=O)N[C@@H]1CC[C@H](CCNS(=O)(=O)c2cccc(F)c2)O[C@H]1CO,·,–,·,·,–,–
Cc1c(O)ccc2c(CN3CCN(C/C=C/c4ccccc4)CC3)cc(=O)oc12,–,–,44,–,–,·
C[C@@H]1CN([C@H](C)CO)C(=O)Cc2cc(NC(=O)Nc3ccc4c(c3)OCO4)ccc2O[C@H]1CN(C)CC1CC1,·,–,·,·,–,–
COc1ccccc1C(=O)NCCC(=O)NCC1CCCCC1,–,–,–,79,–,–
Cc1ccc(C(C)(C)NC(=O)C2CCC(=O)N(CCCN3CCOCC3)C2)cc1 (centres undefined),–,–,–,–,–,–
Cc1ccc(N(C)C(=O)C2CCCN2S(=O)(=O)c2cccc3nsnc23)cc1 (centres undefined),–,–,–,69.8,–,–
Cc1ccccc1NC(=O)Cn1nc(C)c2ccccc2c1=O,–,–,–,35,–,–
CO[C@H]1CN(C)C(=O)c2cc(NC(=O)Nc3ccc(Cl)c(Cl)c3)ccc2OC[C@H](C)NC[C@H]1C,·,54.0,·,·,·,–
C[C@@H]1CN([C@H](C)CO)C(=O)c2cc(NC(=O)Cc3cn(C)c4ccccc34)ccc2O[C@H]1CN(C)C(=O)Nc1ccc(C(F)(F)F)cc1,·,–,·,·,–,–
CN(C(=O)CSc1cn(CC(=O)N2CCOCC2)c2ccccc12)c1ccccc1,–,–,–,34.7,–,–
C[C@H]1CN([C@@H](C)CO)S(=O)(=O)c2ccc(C#CC3CCCC3)cc2O[C@H]1CN(C)Cc1ccccc1C(=O)O,·,–,·,·,–,–
O=C(C[C@H]1C[C@@H]2c3cc(NC(=O)C4CCOCC4)ccc3O[C@@H]2[C@H](CO)O1)NCCN1CCCCC1,·,–,·,·,–,–
O=C(Cc1ccccn1)NCC[C@@H]1CC[C@@H](NC(=O)CN2CCOCC2)[C@@H](CO)O1,·,–,·,·,–,–

# Screening data deposited in PubChem BioAssay by Broad Institute.
